Bioassay records (PubChem)
L major viab: inhibitors of Leishmania major promastigote growth. Leishmania major promastigotes, resazurin fluorescence viability. inhibition, % at 10 µM. 9% of 200,000 active. AID 1063; in the data active = inhibition above about 50%;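 also: promastigotes grown with compound for 44 hours at 28 °C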
Dynein cargo inh: dynein cargo transport inhibition; 3617.4 mouse cells, GR-EGFP nuclear translocation imaging; test concentration mostly 20 µM; stimulated with dexamethasone, 1 µM; hits give low values; 0.47% of 220,000 active; z-score, hits read low; AID 1381;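 active = plate z-score of nuclear minus cytoplasmic receptor signal below a set negative limit, without overly bright fluorescence or cell loss, cut at about -3.5 in these data, passing the limit was not always enough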;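 also: z-score of nuclear minus cytoplasmic ring GR-EGFP intensity difference per well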
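Buffer or medium: tet-free, stripped-serum medium; reagent: dexamethasone at 1.0 µM final, 30 min; incubation: 48 h induction, 1 h compound, 30 min dex at 37 °C; measured by: formaldehyde fixation, Hoechst nuclear stain, 10x automated fluorescence imaging; read-out: nuclear-to-cytoplasmic GR-EGFP distribution per well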
XBP1 UPR activ: adaptive UPR (XBP1) activation; 0.33% of 330,000 active; activation, % at 20 µM; CHO-XBP1 luciferase reporter, IRE1-XBP1 UPR activation, luminescence; percent of tunicamycin response, DMSO as zero;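 active = versus positive control, 20 µM dose yields 30% or more activation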;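 also: 100% = tunicamycin at 10 µg/mL and 0% = DMSO only wells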
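Assay system: IRE1-XBP1 luciferase reporter CHO line. Input: 1000 cells/well. Buffer or medium: F12 with 10% serum. Doses: 20 µM, 1% DMSO. Times: overnight seeding at 37 °C, 6 h compound treatment at 37 °C. Technique: Steady-Glo luciferase glow luminescence, 10 min after reagent addition.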
CHOP inhibitor: blocks CHOP induction under ER stress; CHO-K1 CHOP-promoter luciferase, tunicamycin-induced, 15-18 h; inhibition, % at 10 µM; 3.8% of 220,000 active; AID 2732;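 active = compounds that reduced the stress-induced luciferase reporter signal by more than about 70% of percent inhibition, limit read from the data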;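 also: 0% = tunicamycin plus vehicle and 100% = wells without tunicamycin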
CHOP UPR activ: apoptotic UPR (CHOP) activation; CHO-CHOP luciferase reporter, luminescence; percent of tunicamycin response over DMSO baseline; 0.34% of 330,000 active; activation, % at 10 µM;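 active = at 10 µM dose, activation of 40% or more, normalized to positive control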;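 also: 100% = tunicamycin at 10 µg/mL and 0% = DMSO alone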
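assay system = CHO CHOP reporter cells | amount = 500 CHO-CHOP cells per well | buffer or medium = F12 with 10% FBS | incubation = 16-18 h cell attachment, then 6 h compound exposure, 37 °C | detection = luminescence read with Steady-Glo | read-out = percent activation relative to tunicamycin control | controls = tunicamycin high control, DMSO low control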
T cruzi inh: blocks replication of Trypanosoma cruzi | T. cruzi beta-gal in NIH3T3, luminescence, 90 h | inhibition, % (concentration not given with the values) | 1.4% of 300,000 active;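 active = mean inhibition across valid replicates above about 55%, limit read from the data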;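 also: signal also drops with host cell toxicity which is not excluded here; 0% = plate median of DMSO wells and 100% = zero luminescence signal; higher percent means less beta-gal luminescence so fewer parasites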
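Assay system: NIH/3T3 host cells with β-galactosidase reporter T. cruzi; input: 5,000 host fibroblasts per well; compound: single 50 nL compound addition per well in DMSO; timing: ≥90 h infection period, 3 h prior cell attachment; measured by: GalScreen β-gal luminescence, detergent lysis, 60 min; evaluation: percent inhibition of parasite-derived β-gal signal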
The depositor's hits bear a star; x = not tested or not shown. Shown is part of a subset that was picked to be rich in hits.

SMILES	L major viab	Dynein cargo inh	XBP1 UPR activ	CHOP inhibitor	CHOP UPR activ	T cruzi inh
Cc1ccc(/C=C/C(=O)c2nc3ccccc3[nH]2)cc1	98*	-0.1	5	-45	5	-1
CCOC(=O)/C(=N\Nc1ccc(OC)cc1)c1csc(Nc2ccccc2)n1	1	0.98	26	-28	2	81*
COc1cccc(-c2cc(C(=O)N3CCCc4ccccc43)no2)c1	-5	-1.1	2	73*	4	19
Cc1ccc(NC(=O)c2ncn(CC(=O)NCC(C)c3ccccc3)n2)cc1C (configuration not stated)	x	x	3	x	0	x
CCN1CCN(c2cc(-c3ccccc3)nc3cc(-c4cccc(F)c4)nn23)CC1	68*	0.12	-1	65	-1	36
C/C(=N\NC(=O)c1ccc(O)cc1)c1ccc2c(c1)Nc1ccccc1S2	75*	0.83	0	-14	4	53
Nc1c2c(nc3ccccc13)CCCC2	36	-1.7	-5	-33	0	-4
CCC(C(=O)OCC(=O)NC(=O)NC(C)(C)C)c1ccccc1 (configuration not stated)	-2	-1.5	-2	76*	-1	3
CCSc1nnc(NC(=O)C2Cc3ccccc3CN2S(=O)(=O)CC)s1 (configuration not stated)	3	-0.15	3	-2	4	-21
Cc1ccc(C2(c3noc(CN(C)CC4CCCCO4)n3)CCCC2)cc1 (configuration not stated)	-7	0.24	-4	62	-1	0
O=C1NN(c2ccccc2)C(=O)/C1=C/c1ccc(-c2ccc(C(=O)O)cc2)o1	x	x	-3	x	2	0
Cc1ccc(C(=O)O/N=C/c2ccc3c(c2)OCO3)cc1	59*	0.87	1	22	2	-13
CCOC(=O)C1=C(c2ccccc2)NC(=O)NC1c1cc(OC)c(O)c([N+](=O)[O-])c1 (configuration not stated)	x	x	-3	x	-1	-16
CCOc1cc(S(=O)(=O)NCCc2cccc(C)c2)c(OCC)cc1-n1cnnn1	34	0.95	-4	-3	4	12
Cc1cncn1CCc1nc2c3ccccc3nc(SCC(=O)Nc3cccc(Cl)c3)n2n1	100*	0.57	x	31	x	41
Oc1ccc(/C=N/Nc2ncc(Br)cn2)c(O)c1	99*	-0.76	1	54	4	-8
CC(C)c1ccc2[nH]c(O)c(N=NC(=O)c3cccc(S(=O)(=O)Nc4ccccc4Cl)c3)c2c1	1	-0.56	-1	27	1	41
CC(C)c1cccc(C(C)C)c1NC(=O)CN(C)C1CCS(=O)(=O)C1 (configuration not stated)	x	x	-3	x	-1	x
CC(C)(C)n1nnnc1C(c1cccs1)N1CCCC2(CCCCC2)C1 (configuration not stated)	42	-0.41	-2	15	2	63*
OCCC1CN(C/C(Cl)=C/c2ccccc2)CCN1C1CCCC1 (configuration not stated)	89*	-0.74	-2	17	0	16
Nc1ccc(C(=O)Nc2nc3ccccc3s2)cc1	-1	-0.19	-6	18	3	-4
COc1ccc(OC)c(S(=O)(=O)N2CCc3ccccc32)c1	95*	-0.77	-1	-13	5	-2
COc1ccc(Cl)cc1S(=O)(=O)NC(C)C(=O)NCc1ccc2c(c1)OCO2 (configuration not stated)	x	x	-2	x	1	19
COc1cc(NC(=O)c2ccccc2)c(OC)cc1NC(=O)CN1C(=O)NC2(CCCCC2)C1=O	x	x	-2	x	-1	x
CCOC(=O)C1(Cc2cccc(Cl)c2)CCCN(C(=O)CN2C(=O)CSC2=O)C1 (configuration not stated)	x	x	-3	x	3	2
Cc1nc(SCC(=O)Nc2nc3ccccc3s2)c(C#N)c(C)c1C	10	0.083	-7	102*	-10	22
COc1ccccc1NC(=O)CN1CCN(C2c3ccccc3-c3ccccc32)CC1	58*	-0.57	-5	18	-2	42
